Results of several laboratories.
Target: Serine/threonine-protein kinase pim-3 (PIM3, Homo sapiens, UniProt Q86V86)

For `CC(=O)Nc1c(C(C)=O)c(=O)n(C)c2nc(-c3ccc(Cl)cc3Cl)c(-c3ccc(Cl)cc3)cc12`, the remaining binding was 100% (cell-free assay, competition with immobilised ligand; 1 µM).
For `C[C@@H]1CN(c2ccc3ncc(-c4ccc5[nH]nc(C6CC6)c5c4)n3n2)C[C@H](C)O1`, the remaining binding was 81% (binding, competition with immobilised ligand; 50 nM).
`CSc1cccnc1N1CCN(Cc2nc3ccccc3[nH]2)CC1` has a remaining binding of 94% (cell-free assay, competition with immobilised ligand; 1 µM).
`CC1CCCN1c1nccc(-c2cnn3ncccc23)n1` (stereo not drawn) gave a remaining binding of 100% (binding; 1 µM).
`O=C(c1ccc(Nc2ncc(Cl)c(-c3ccc(Cl)s3)n2)cc1)N1CCC(N2CCCC2)CC1` has a remaining binding of 73% (binding, competition with immobilised ligand; 1 µM).
With `C=CC(=O)N1CCC(C(=O)NCC(=O)N2CCN(c3nc(-c4cnc(N)nc4C(F)F)nc(N4CCOCC4)n3)CC2)CC1` the remaining binding was 97% (binding, competition with immobilised ligand; 1 µM).
`C[C@H](c1cccc(C#N)c1)n1cc(Cl)cc(C(N)=O)c1=N` has a remaining binding of 100% (cell-free assay, competition with immobilised ligand; 1 µM).
With `N[C@H]1CCN(c2nccc(-c3cnn4ncccc34)n2)C1` the remaining binding was 79% (binding; 1 µM).
With `O=C1CCc2cc(Nc3cc(OC4CCOCC4)c([N+](=O)[O-])cc3Cl)ccc2N1` the remaining binding was 100% (cell-free assay, competition with immobilised ligand; 1 µM).
The remaining binding of `CN(C)c1nccc(-c2cnc3ncccn23)n1` is reported as 88% (binding; 1 µM).
With `O=C(NCCCN1CCOCC1)c1ccc(Nc2ncc(Cl)c(-c3ccc(Cl)s3)n2)cc1` the remaining binding was 100% (binding, competition with immobilised ligand; 1 µM).
`CO[C@@H](C)c1c(Nc2ccc([C@@H](N(C)C(=O)C3CCS(=O)(=O)CC3)C(F)(F)F)cc2)cnc2cc(Cl)nn12` has a remaining binding of 97% (cell-free assay, competition with immobilised ligand; 1 µM).
For `CNC(=O)[C@@H]1CC[C@@H](n2c(-c3ccc4cnccc4c3)nc3ccc(C(=O)NCc4cccc(C(N)=O)c4)cc32)C1`, the remaining binding was 100% (binding, competition with immobilised ligand; 1 µM).
With `C[C@H]1CCN(c2nccc(-c3cnn4ncccc34)n2)C1` the remaining binding was 81% (binding; 1 µM).
`CCN1CCN(Cc2ccc(C(=O)Nc3ccc(C)c(Oc4ccc5c(c4)CC(=O)N5)c3)cc2C(F)(F)F)CC1` gave a remaining binding of 100% (binding, competition with immobilised ligand; 1 µM).
The remaining binding of `c1cnn2ncc(-c3ccnc(N4CCC45COC5)n3)c2c1` is reported as 84% (binding; 1 µM).
`O=C(NCCCN1CCOCC1)c1ccc(Nc2nccc(-c3cc4ccccc4s3)n2)cc1` has a remaining binding of 91% (binding, competition with immobilised ligand; 1 µM).
For `C[C@@H]1CN(c2cc(-c3nn(C)c4ccc(OC5(C)CC5)cc34)ncn2)C[C@H](C)O1`, the remaining binding was 92% (cell-free assay, competition with immobilised ligand; 1 µM).
With `C[C@@H](c1ccc(-n2cnc3c(N)ncnc32)cc1)N1CCc2nn(C)c(Cc3ccccc3)c2C1=O` the remaining binding was 90% (binding, competition with immobilised ligand; 0.1 µM).
With `CCCOc1ccc([C@@H]2[C@@H](C(=O)O)[C@H](c3ccc4c(c3)OCO4)CN2CC(=O)Nc2c(CC)cccc2CC)cc1` the remaining binding was 95% (cell-free assay, competition with immobilised ligand; 1 µM).
`O=C(Nc1c[nH]nc1C(=O)NC1CCNCC1)c1cc(F)cc(F)c1` gave a remaining binding of 88% (binding, competition with immobilised ligand; 1 µM).
With `CN(CCCC(F)(F)F)c1nccc(-c2cnn3ncccc23)n1` the remaining binding was 100% (binding; 1 µM).
The remaining binding of `COc1ncc2cc3ccccc3nc2c1C#N` is reported as 79% (cell-free assay, competition with immobilised ligand; 5 µM).
`N#Cc1ccccc1CSc1nnc2c(n1)[nH]c1ccccc12` has a remaining binding of 74% (binding, competition with immobilised ligand; 10 µM).
